Test results published in ChEMBL document CHEMBL4732146, “Nitric oxide-donating and reactive oxygen species-responsive prochelators based on 8-hydroxyquinoline as anticancer agents” (Eur J Med Chem, 2021).
The source made the active and inactive calls. The calls are words filed in the database; no cut-off is given here.

Experiments:
[1] = tested on: HeLa; assay: Cytotoxicity against human HeLa cells assessed as reduction in cell viability at 10 to 20 uM measured after 48 hrs by MTT assay; type: functional, cell-based; details: dose 10-20 µM
[2] = tested on: PANC-1; assay: Cytotoxicity against human PANC-1 cells assessed as reduction in cell viability at 10 uM measured after 48 hrs by MTT assay; type: functional, cell-based
Procedure, shortened: (§1)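 MTT assay with 48 h compound exposure at 10 or 20 µM. Cells seeded 6 × 10⁴ per well and grown 24 h beforehand. MTT 4 h, DMSO solubilisation, A490 read. Percent cell death given as mean ± SD, n = 3.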

[3] = tested on: PANC-1; assay: Cytotoxicity against human PANC-1 cells assessed as reduction in cell viability at 20 uM measured after 48 hrs by MTT assay relative to control; type: functional; procedure, shortened: as §1
[4] = tested on: HepG2; assay: Cytotoxicity against human HepG2 cells assessed as reduction in cell viability at 10 to 20 uM measured after 48 hrs by MTT assay; type: functional, cell-based; details: dose 10-20 µM; procedure, shortened: as §1
[5] = tested on: A549; assay: Cytotoxicity against human A549 cells assessed as reduction in cell viability at 10 to 20 uM measured after 48 hrs by MTT assay; type: functional, cell-based; details: dose 10-20 µM
[6] = Metal chelating activity assessed as compound-Cu2+ complex formation measured after 40 mins by calcein dye based fluorescence assay; details: dose 10-50 µM
Procedure, shortened: (§2)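 Calcein (10 µM) in 50 mM HEPES was quenched by 10 µM CuCl₂ (or FeCl₃ for the Fe³⁺ arm). Chelator was added from DMSO stock to a final 10 or 50 µM and incubated 40 min at room temperature. Recovery rate was calculated from fluorescence (λex 485 / λem 520 nm); n = 3.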

[7] = Metal chelating activity assessed as compound-Fe3+ complex formation measured after 40 mins by calcein dye based fluorescence assay; details: dose 10-50 µM; procedure, shortened: as §2
[8] = tested on: MCF7; assay: Cytotoxicity against human MCF7 cells assessed as reduction in cell viability at 10 to 20 uM measured after 48 hrs by MTT assay; type: functional, cell-based; details: dose 10-20 µM; procedure, shortened: as §1
[9] = Stability of compound in pH 7.4 PBS buffer measured after 5 to 24 hrs by RP-HPLC analysis; type: physicochemical; details: time 5-24 hrs
Procedure, shortened: (§3)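 Compound (1 µM) stirred at 37 °C either in PBS (pH 5.0, 7.4 or 10.0) containing 5% DMSO or in DMEM with 10% FBS. Aliquots were analysed by RP-HPLC (0.1% TFA water/methanol gradient, 256 nm) for remaining intact compound, up to 24 h.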

[10] = tested on: SW1990; assay: Cytotoxicity against human SW1990 cells assessed as reduction in cell viability measured after 48 hrs in presence of CuCl2 by MTT assay; type: functional, cell-based; details: SW1990, 48 h
Procedure, shortened: (§4)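 Cells seeded 6 × 10⁴ per well, cultured 24 h at 37 °C under 5% CO₂, then exposed to compound for 48 h, with or without 50 µM CuCl₂ or FeCl₃ co-incubation. MTT added for 4 h at 37 °C, formazan dissolved in DMSO, A490 read. IC50 reported as mean (SD), n = 3.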

[11] = tested on: SW1990; assay: Cytotoxicity against human SW1990 cells assessed as reduction in cell viability measured after 48 hrs in presence of FeCl3 by MTT assay; type: functional, cell-based; details: SW1990, 48 h; procedure, shortened: as §4
[12] = tested on: PANC-1; assay: Cytotoxicity against human PANC-1 cells assessed as reduction in cell viability measured after 48 hrs by MTT assay; type: functional, cell-based; details: PANC-1, 48 h; procedure, shortened: as §4
[13] = Cytotoxicity against human RWPE2 cells assessed as reduction in cell viability measured after 48 hrs by MTT assay; type: cell-based; details: RWPE2, 48 h; procedure, shortened: as §4
[14] = Cytotoxicity against human H6C7 cells assessed as reduction in cell viability measured after 48 hrs by MTT assay; type: cell-based; details: H6C7, 48 h; procedure, shortened: as §4
[15] = tested on: PANC-1; assay: Cytotoxicity against human PANC-1 cells assessed as reduction in cell viability measured after 48 hrs in presence of FeCl3 by MTT assay; type: functional, cell-based; details: PANC-1, 48 h; procedure, shortened: as §4
[16] = Stability of compound in DMEM with 10% fetal bovine serum measured after 5 to 24 hrs by RP-HPLC analysis; type: cell-free; details: time 5-24 hrs; procedure, shortened: as §3
[17] = Stability of compound in pH 10 PBS buffer measured after 5 to 24 hrs by RP-HPLC analysis; type: physicochemical; details: time 5-24 hrs; procedure, shortened: as §3
[18] = Stability of compound in pH 5 PBS buffer measured after 5 to 24 hrs by RP-HPLC analysis; type: physicochemical; details: time 5-24 hrs; procedure, shortened: as §3
[19] = tested on: PANC-1; assay: Cytotoxicity against human PANC-1 cells assessed as reduction in cell viability measured after 48 hrs in presence of CuCl2 by MTT assay; type: functional, cell-based; details: PANC-1, 48 h; procedure, shortened: as §4
[20] = tested on: SW1990; assay: Cytotoxicity against human SW1990 cells assessed as reduction in cell viability measured after 48 hrs by MTT assay; type: functional, cell-based; details: SW1990, 48 h; procedure, shortened: as §4

Row | Activity [6] | Activity [7] | Stabilty [9] | Stabilty [17] | Stabilty [18] | Structure (SMILES) | Activity [1] | Activity [2] | Activity [3] | Activity [4] | Activity [5] | Activity [8] | IC50 [10] [µM] | IC50 [11] [µM] | IC50 [12] [µM] | IC50 [13] [µM] | IC50 [14] [µM] | IC50 [15] [µM] | Stability [16] | IC50 [19] [µM] | IC50 [20] [µM]
1 | Dose-dependent effect | Dose-dependent effect | – | – | – | O=C(/C=C/c1ccc2cccc(O)c2n1)NCCCOc1no[n+]([O-])c1S(=O)(=O)c1ccccc1 | Active | Active | Active | Active | Active | Active | – | – | – | – | – | – | – | – | –
2 | Dose-dependent effect | Dose-dependent effect | – | – | – | O=C(NCCOc1no[n+]([O-])c1S(=O)(=O)c1ccccc1)c1ccc2cccc(O)c2n1 | Active | Active | Active | Active | Active | Active | – | – | – | – | – | – | – | – | –
3 | Dose-dependent effect | Dose-dependent effect | – | – | – | O=C(/C=C\c1ccc2cccc(O)c2n1)N1CCC(Oc2no[n+]([O-])c2S(=O)(=O)c2ccccc2)CC1 | Active | Active | Active | Active | Active | Active | – | – | – | – | – | – | – | – | –
4 | Dose-dependent effect | Dose-dependent effect | – | – | – | O=C(/C=C\c1ccc2cccc(O)c2n1)N1CCN(CCOc2no[n+]([O-])c2S(=O)(=O)c2ccccc2)CC1 | Active | Active | Active | Active | Active | Active | – | – | – | – | – | – | – | – | –
5 | – | – | Stable | Stable | Stable | O=C(c1ccc2cccc(OCc3ccc(B(O)O)cc3)c2n1)N1CCC(Oc2no[n+]([O-])c2S(=O)(=O)c2ccccc2)CC1 | – | – | – | – | – | – | 3.05 | 18.7 | 16.6 | 30.1 | > 50 | 20.5 | Stable | 2.69 | 12.9
6 | – | – | Stable | Stable | Stable | CC1(C)OB(c2ccc(COc3cccc4ccc(C(=O)NCCCOc5no[n+]([O-])c5S(=O)(=O)c5ccccc5)nc34)cc2)OC1(C)C | – | – | – | – | – | – | 3.2 | 20.8 | 17.1 | 39.8 | 40.4 | 25.3 | Stable | 4.89 | 15.7
